Assay results taken from ChEMBL document CHEMBL1126673, “6-[(aminoalkyl)amino]-substituted 7H-benzo[e]perimidin-7-ones as novel antineoplastic agents. Synthesis and biological evaluation” (J Med Chem, 1993).

How the values were obtained:
[1] = target: NADH-ubiquinone oxidoreductase chain 4 (Homo sapiens) (UniProt P03905); experiment: (§1) Concentration of substrate at which the amount of total cytochrome c reduction is decreased by 10%; assay type: functional
How it was run: (§2)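 NADH dehydrogenase substrate assay: decrease in enzymatic cytochrome c reduction at low NADH. Mixture of […], 0–200 μM compound, 10 μM NADH, 0.125 units/mL NADH dehydrogenase, 50 μg/mL SOD, 0.50 M HEPES pH 7.4. IC10 = substrate concentration reducing total cytochrome c reduction by 10%.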

[2] = target: NADH-ubiquinone oxidoreductase chain 4 (Homo sapiens) (UniProt P03905); experiment: (§3) Activity of NADH dehydrogenase was determined; assay type: functional
How it was run: (§4)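 Enzymatic NADH oxidation stimulated by compound: reaction with 100 μM test compound, 100 μM NADH, NADH dehydrogenase at the stated activity, in 0.05 M HEPES pH 7.4.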

[3] = NADH oxidation by the compound was determined; assay type: functional; how it was run: as §4
[4] = system: L1210; experiment: Concentration of compound required to inhibit the cellular protein biosynthesis by 50%; assay type: functional, cell-based; conditions: Mus musculus
How it was run: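 Murine L1210 leukemia cells grown in RPMI 1640 with 5% fetal calf serum, penicillin/streptomycin, 37 °C, 5% CO2, passaged every 2–3 days. Log-phase cells seeded at final 0.05×10^6 cells/mL and exposed 48 h. Growth inhibition read as cellular protein content; EC50 = concentration giving 50% inhibition. At least four runs, mean ± SEM.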

[5] = system: Mus musculus; experiment: (§5) Ratio of medium survival time of the treated to the control mice at the dose of 100 (mg/kg); assay type: functional
[6] = Ratio of toxic deaths/survivors 7 days after the day 5 injection as a measure of drug toxicity at the dose of 100 (mg/kg); assay type: organism-based; conditions: in vivo, 168 h
How it was run: (§6)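 P388 leukemia model in (BALB/c × DBA/2) F1 mice, 10^6 cells ip on day 0. Toxicity was scored as toxic deaths/survivors 7 days after the day-5 injection.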

[7] = Ratio of toxic deaths/survivors 7 days after the day 5 injection as a measure of drug toxicity at the dose of 200 (mg/kg); assay type: organism-based; conditions: in vivo, 168 h; how it was run: as §6
[8] = system: Mus musculus; experiment: Ratio of medium survival time of the treated to the control mice at the dose of 200 (mg/kg); assay type: functional
[9] = system: P388; experiment: ratio of medium survival time of the treated to the control mice at the dose of 12.50 (mg/kg); assay type: functional, Mus musculus
[10] = system: P388; experiment: ratio of medium survival time of the treated to the control mice at the dose of 3.12 (mg/kg); assay type: functional, Mus musculus
[11] = system: P388; experiment: ratio of medium survival time of the treated to the control mice at the dose of 6.25 (mg/kg); assay type: functional, Mus musculus
[12] = Ratio of toxic deaths/survivors 7 days after the day 5 injection as a measure of drug toxicity at the dose of 12.50 (mg/kg); assay type: functional; how it was run: as §6
[13] = Ratio of toxic deaths/survivors 7 days after the day 5 injection as a measure of drug toxicity at the dose of 6.25 (mg/kg); assay type: functional; how it was run: as §6
[14] = Ratio of toxic deaths/survivors 7 days after the day 5 injection as a measure of drug toxicity at the dose of 3.12 (mg/kg); assay type: functional; how it was run: as §6
[15] = species on record: Equus caballus; experiment: as §1; assay type: functional; how it was run: as §2
[16] = as §3; assay type: functional; how it was run: as §4
[17] = system: P388; experiment: Ratio of medium survival time of the treated to the control mice at the dose of 50 (mg/kg); assay type: functional, Mus musculus
[18] = system: P388; experiment: ratio of medium survival time of the treated to the control mice at the dose of 25 (mg/kg); assay type: functional, Mus musculus
[19] = Ratio of toxic deaths/survivors 7 days after the day 5 injection as a measure of drug toxicity at the dose of 25 (mg/kg); assay type: organism-based; conditions: in vivo, 168 h; how it was run: as §6
[20] = Ratio of toxic deaths/survivors 7 days after the day 5 injection as a measure of drug toxicity at the dose of 50 (mg/kg); assay type: organism-based; conditions: in vivo, 168 h; how it was run: as §6
[21] = system: P388; experiment: as §5; assay type: functional, Mus musculus
[22] = system: P388; experiment: ratio of medium survival time of the treated to the control mice at the dose of 50 (mg/kg); assay type: functional, Mus musculus
[23] = Ratio of toxic deaths/survivors 7 days after the day 5 injection as a measure of drug toxicity; conditions: 168 h; how it was run: as §6

Sequence of NADH-ubiquinone oxidoreductase chain 4 (Homo sapiens) (P03905 whole entry, looked up): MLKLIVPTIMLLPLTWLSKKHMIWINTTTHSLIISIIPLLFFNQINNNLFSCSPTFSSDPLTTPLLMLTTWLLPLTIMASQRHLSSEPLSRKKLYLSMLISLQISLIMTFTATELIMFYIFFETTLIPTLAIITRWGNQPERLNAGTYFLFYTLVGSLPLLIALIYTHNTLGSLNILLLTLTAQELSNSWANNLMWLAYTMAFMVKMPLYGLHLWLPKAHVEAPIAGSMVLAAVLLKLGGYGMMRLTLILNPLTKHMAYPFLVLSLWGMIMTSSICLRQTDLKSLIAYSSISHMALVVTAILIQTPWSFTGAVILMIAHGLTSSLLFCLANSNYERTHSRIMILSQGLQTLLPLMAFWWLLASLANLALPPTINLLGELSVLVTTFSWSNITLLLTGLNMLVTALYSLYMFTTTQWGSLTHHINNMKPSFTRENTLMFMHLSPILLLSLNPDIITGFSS

Row | Activity [2] | SMILES | Oxidation [3] | EC50 [4] | ToxD/Surv [6] | IC10 [15] | Activity [16] | T/C [17] | Activity [3] | ToxD/Surv [20] | T/C [21] | other results
1 | 0.15 units ml-1 | COc1cccc2c1C(=O)c1c(O)c3c(c(O)c1C2=O)C[C@@](O)(C(C)=O)C[C@@H]3O[C@H]1C[C@H](N)[C@H](O)[C@H](C)O1 | 33 µM/min | – | – | – | – | – | – | – | – | IC10 ([1]; Equus caballus): 2000 nM
2 | – | Nc1ccc2ncnc3c2c1C(=O)c1ccccc1-3 | – | 945 nM | 0 | – | – | – | – | – | – | T/C [5]: 100%; ToxD/Surv [7]: 0; T/C [8]: 100%
3 | – | NCCNc1ccc2ncnc3c2c1C(=O)c1ccccc1-3 | – | 379 nM | – | > 300000 nM | 0.75 U/mL | 150% | 4.5 µM/min | 7 | – | T/C [18]: 140%; ToxD/Surv [19]: 7
4 | – | CN(C)CCNc1ccc2ncnc3c2c1C(=O)c1ccccc1-3 | – | 203 nM | 6 | > 300000 nM | 0.75 U/mL | – | 6.5 µM/min | 6 | 209% | T/C [22]: 155%
5 | – | NCCCNc1ccc2ncnc3c2c1C(=O)c1ccccc1-3 | – | 546 nM | 4 | > 300000 nM | 0.75 U/mL | 127% | 4.7 µM/min | 7 | 127% | –
6 | 0.15 units ml-1 | COc1cccc2c1C(=O)c1c(O)c3c(c(O)c1C2=O)C[C@@](O)(C(=O)CO)C[C@@H]3O[C@H]1C[C@H](N)[C@H](O)[C@H](C)O1 | 30.1 µM/min | – | – | – | – | – | – | – | – | –
7 | – | CCN(CC)CCNc1ccc2ncnc3c2c1C(=O)c1ccccc1-3 | – | 460 nM | 7 | > 300000 nM | 0.75 U/mL | 140% | 7 µM/min | 5 | 180% | –
8 | – | CNCCNc1ccc2ncnc3c2c1C(=O)c1ccccc1-3 | – | 268 nM | 6 | > 300000 nM | 0.75 U/mL | 146% | 7.6 µM/min | 6 | 164% | –
9 | – | O=C1c2ccccc2-c2ncnc3ccc(NCCNCCO)c1c23 | – | 296 nM | – | – | 0.75 U/mL | 173% | 7.4 µM/min | – | 255% | IC10 ([1]; Equus caballus): > 300000 nM; ToxD/Surv [23]: 7

Row | SMILES | Activity [2] | Oxidation [3] | EC50 [4] | ToxD/Surv [6] | IC10 [15] | Activity [16] | T/C [17] | Activity [3] | ToxD/Surv [20] | T/C [21] | other results
10 | O=C1c2ccccc2C(=O)c2c(NCCNCCO)ccc(NCCNCCO)c21 [AMETANTRONE] | 0.75 units ml-1 | 8.8 µM/min | 275 nM | – | – | – | – | – | – | – | IC10 [1]: 114000 nM; T/C [9]: 300%; T/C [10]: 190%; T/C [11]: 210%; ToxD/Surv [12]: 6; ToxD/Surv [13]: 6; ToxD/Surv [14]: 6
